From ChEMBL document CHEMBL1782023, “Spirocyclic lignans from Guaiacum (Zygophyllaceae) induce apoptosis in human breast cancer cell lines” (J Nat Prod, 2011)
Active and inactive are the calls of the source. No cut-off for these calls is given here.

Assays:
MDA-MB-231 [1] = test: Cell cycle arrest in human MDA-MB-231 cells assessed as increase of cells in sub-G0 phase after 24 hrs using annexin V/propidium iodide staining by flow cytometry; assay type: functional, cell-based
In short: (§1)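 Cells cultured in RPMI 1640 with 10% heat-inactivated FCS, 37 °C, 5% CO2. After 24 h of growth, cells were treated with test samples dissolved in DMSO for a further 24 h. Cell cycle distribution was measured by FACS with annexin V/propidium iodide double staining. For DNA content, singlet events were gated and 10 000-20 000 events were acquired. Read-out: percentage of cells in S phase and in sub-G0 phase.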

MDA-MB-231 [2] = test: Cell cycle arrest in human MDA-MB-231 cells assessed as decrease in cells in S phase after 24 hrs using annexin V/propidium iodide staining by flow cytometry; assay type: functional, cell-based; in short: as §1
MDA-MB-231 [3] = test: Induction of apoptosis in human MDA-MB-231 cells assessed as condensation of nucleus after 24 hrs using Hoechst 33342/propidium iodide staining […]; assay type: functional, cell-based
MDA-MB-231 [4] = test: Induction of apoptosis in human MDA-MB-231 cells assessed as condensation of cytoplasm after 24 hrs using Hoechst 33342/propidium iodide staining by FACS analysis; assay type: functional, cell-based
MDA-MB-231 [5] = test: Induction of apoptosis in human MDA-MB-231 cells assessed as chromatin condensation after 24 hrs using Hoechst 33342/propidium iodide staining […]; assay type: functional, cell-based
MDA-MB-231 [6] = test: Cytotoxicity against human MDA-MB-231 cells after 48 hrs by Alamar blue assay; assay type: functional, cell-based; settings: MDA-MB-231, 48 h
In short: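 Cells were seeded at 5000 per well and grown for 24 h. Samples were then added from DMSO solution, with 0.1% DMSO as vehicle control. After 48 h incubation, viability was read from Alamar blue colour spectrophotometrically at 540 nm.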

MDA-MB-231 [7] = test: Induction of apoptosis in human MDA-MB-231 cells assessed as chromatin segregation after 24 hrs using Hoechst 33342/propidium iodide staining […]; assay type: functional, cell-based
MDA-MB-231 [8] = test: Cell cycle arrest in human MDA-MB-231 cells assessed as decrease in cells in S phase at 30 ug/ml after 24 hrs using annexin V/propidium iodide staining by flow cytometry (reference value: 13%); assay type: functional; set-up: scale not given: the % may be the effect or the level left; in short: as §1
MDA-MB-231 [9] = test: Induction of apoptosis in human MDA-MB-231 cells assessed as loss of membrane […] at 1.2 to 30 ug/ml using Hoechst 33342/propidium iodide staining by FACS analysis; assay type: functional, cell-based; settings: TDE = time-dependent effect
MDA-MB-231 [10] = test: Induction of apoptosis in human MDA-MB-231 cells assessed as condensation of nucleus at 1.2 to 30 ug/ml using Hoechst 33342/propidium iodide staining […]; assay type: functional, cell-based; settings: TDE = time-dependent effect
MDA-MB-231 [11] = test: Induction of apoptosis in human MDA-MB-231 cells assessed as condensation of cytoplasm at 1.2 to 30 ug/ml […]; assay type: functional, cell-based; settings: TDE = time-dependent effect
MDA-MB-231 [12] = test: Induction of apoptosis in human MDA-MB-231 cells assessed as chromatin condensation at 1.2 to 30 ug/ml using Hoechst 33342/propidium iodide staining […]; assay type: functional, cell-based; settings: TDE = time-dependent effect
MDA-MB-231 [13] = test: Induction of apoptosis in human MDA-MB-231 cells assessed as chromatin segregation at 1.2 to 30 ug/ml using Hoechst 33342/propidium iodide staining […]; assay type: functional, cell-based; settings: TDE = time-dependent effect
MDA-MB-231 [14] = test: Induction of apoptosis in human MDA-MB-231 cells assessed as loss of membrane […] after 24 hrs using Hoechst 33342/propidium iodide staining by FACS analysis; assay type: functional, cell-based

SMILES | Activity (MDA-MB-231 [1]) | Activity (MDA-MB-231 [2]) | IC50 (MDA-MB-231 [6]) | Activity (MDA-MB-231 [8]) | also measured
CC[C@@]1(O)C(=O)OCc2c1cc1n(c2=O)Cc2cc3ccccc3nc2-1 | Active | Dose-dependent effect | – | – | –
C=C1[C@@H](c2ccc(O)c(OC)c2)O[C@@H](c2ccc(O)c(OC)c2)[C@@]12CCC1=C(C2)[C@@H](c2ccc(O)c(OC)c2)O[C@H]1c1ccc(O)c(OC)c1 [RAMONANIN A] | Active | Dose-dependent effect | 18 µM | <4% | Activity (MDA-MB-231 [3]): Dose-dependent effect; Activity (MDA-MB-231 [4]): Dose-dependent effect; Activity (MDA-MB-231 [5]): Dose-dependent effect; Activity (MDA-MB-231 [7]): Dose-dependent effect; Activity (MDA-MB-231 [9]): tde; Activity (MDA-MB-231 [10]): tde; Activity (MDA-MB-231 [11]): tde; Activity (MDA-MB-231 [12]): tde; Activity (MDA-MB-231 [13]): tde; Activity (MDA-MB-231 [14]): Dose-dependent effect
C=C1[C@H](c2ccc(O)c(OC)c2)O[C@H](c2ccc(O)c(OC)c2)[C@@]12CCC1=C(C2)[C@@H](c2ccc(O)c(OC)c2)O[C@H]1c1ccc(O)c(OC)c1 [RAMONANIN B] | Active | Dose-dependent effect | 18 µM | <4% | –
C=C1[C@@H](c2ccc(O)c(OC)c2)O[C@@H](c2ccc(O)c(OC)c2)[C@@]12CCC1=C(C2)[C@H](c2ccc(O)c(OC)c2)O[C@@H]1c1ccc(O)c(OC)c1 [RAMONANIN C] | – | – | 18 µM | – | –
C=C1[C@@H](c2ccc(O)c(OC)c2)O[C@@H](c2ccc(O)c(OC)c2)[C@@]12CCC1=C(C2)[C@@H](c2ccc(O)c(OC)c2)O[C@@H]1c1ccc(O)c(OC)c1 [RAMONANIN D] | – | – | 18 µM | – | –
